# Key:
# Autotaxin [1] = target: Autotaxin (Rattus norvegicus, UniProt Q64610); test: Inhibition of ATX in rat plasma assessed as reduction in plasma lysophosphatidic acid 18:2 levels after 2 hrs by LC-MS/MS method
# How it was run: (§1)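 Rat plasma thawed on ice and incubated with a compound dose range for 2 h at 37°C. Methanol precipitation with LPA 17:0 internal standard, isocratic C18 LC-MS/MS, LPA 18:2/LPA 17:0 peak-area ratio. % reduction = 100 − (ratio/control ratio × 100). Some compounds were tested only at 0.5, 5 and 50 µM (n = 3).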
# Autotaxin [2] = target: T1, Autotaxin (Homo sapiens, UniProt Q13822); test: Inhibition of glycosylated human ATX using LPC 16:0 as substrate after 30 mins by luminescence assay
# How it was run: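 Started with 150 µM LPC 16:0 solution, 30 min at 37°C. Stopped with EGTA and choline detected by choline oxidase/HRP/TOOS/4-aminoantipyrine; read after 30 min at room temperature.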
# Autotaxin [3] = target: T1, Autotaxin; test: Inhibition of glycosylated human ATX using FS-3 as substrate preincubated for 30 mins followed by substrate addition measured after 30 mins by fluorescence assay
# How it was run: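 Fivefold compound dilutions from a 20 µM top. Started with 0.75 µM FS-3 solution; fluorescence (ex 485, em 520 nm) read after 30 min at room temperature. SD where replicated at least twice.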
# [4] = target: Autotaxin (Rattus norvegicus) (UniProt Q64610); test: Inhibition of ATX in rat plasma assessed as reduction in plasma lysophosphatidic acid 18:2 levels at 0.5 to 50 uM after 2 hrs by LC-MS/MS method relative to control; how it was run: as §1
# [5] = target: Autotaxin (Rattus norvegicus) (UniProt Q64610); conditions: 50 uM
# [6] = target: Autotaxin (Rattus norvegicus) (UniProt Q64610); conditions: 5 uM
# [7] = target: Autotaxin (Rattus norvegicus) (UniProt Q64610); conditions: 0.5 uM
# [8] = Oral bioavailability in Sprague-Dawley rat at 5 mg/kg; assay type: ADME, organism-based; conditions: in vivo
# How it was run: (§2)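 PK from single 1 mg/kg iv and 5 mg/kg po doses (n = 3); mice sampled compositely as a group of six. Plasma drug by LC-MS/MS against an eight-level calibration curve with QCs, LLOQ 4 ng/mL. Parameters by noncompartmental analysis of averaged plasma concentrations; CV% reported for rats.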
# [9] = Clearance in Sprague-Dawley rat at 1 mg/kg, iv; assay type: ADME, organism-based; conditions: in vivo; how it was run: as §2
# [10] = Plasma concentration in Sprague-Dawley rat at 5 mg/kg, po measured after 3 hrs by LC-MS/MS method; assay type: ADME, organism-based
# How it was run: (§3)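 Fasted male Sprague Dawley rats dosed orally at 5 mg/kg in 10% hydroxypropyl-β-cyclodextrin (pH 3, citric acid); jugular catheter blood into Li-heparin at 0.5, 1, 3 h. Plasma level by LC-MS/MS against an eight-level calibration curve with QCs, LLOQ 4 ng/mL; mean of 3 animals.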
# Rattus norvegicus [11] = test: In vivo inhibition of ATX in Sprague-Dawley rat plasma assessed as reduction in plasma lysophosphatidic acid 18:2 levels at 5 mg/kg, po measured after 0.5 hrs by LC-MS/MS method; assay type: functional
# How it was run: (§4)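 Fasted male Sprague Dawley rats given 5 mg/kg orally in 10% hydroxypropyl-β-cyclodextrin, pH 3 with citric acid. Jugular catheter blood taken into Li-heparin at 0.5, 1 and 3 h. Methanol precipitation with LPA 17:0 internal standard, isocratic C18 LC-MS/MS, peak-area ratio of LPA 18:2 to LPA 17:0 with no calibration curve. % reduction against the vehicle group mean at the same time; 3 animals.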
# [12] = Half life in Sprague-Dawley rat at 1 mg/kg, iv; assay type: ADME, organism-based; conditions: in vivo; how it was run: as §2
# [13] = Plasma concentration in Sprague-Dawley rat at 5 mg/kg, po measured after 1 hr by LC-MS/MS method; assay type: ADME, organism-based; how it was run: as §3
# [14] = Volume of distribution at steady state in mouse at 1 mg/kg, iv; assay type: ADME, organism-based; conditions: in vivo, read-out: Vdss; how it was run: as §2
# Rattus norvegicus [15] = test: In vivo inhibition of ATX in Sprague-Dawley rat plasma assessed as reduction in plasma lysophosphatidic acid 18:2 levels at 5 mg/kg, po measured after 3 hrs by LC-MS/MS method; assay type: functional; how it was run: as §4
# [16] = Plasma concentration in Sprague-Dawley rat at 5 mg/kg, po measured after 0.5 hrs by LC-MS/MS method; assay type: ADME, organism-based; how it was run: as §3
# [17] = Protein binding in Sprague-Dawley rat plasma; assay type: ADME, cell-free; conditions: read-out: PPB
# [18] = Volume of distribution at steady state in Sprague-Dawley rat at 1 mg/kg, iv; assay type: ADME, organism-based; conditions: in vivo, read-out: Vdss; how it was run: as §2
# Rattus norvegicus [19] = test: In vivo inhibition of ATX in Sprague-Dawley rat plasma assessed as reduction in plasma lysophosphatidic acid 18:2 levels at 5 mg/kg, po measured after 1 hr by LC-MS/MS method; assay type: functional; how it was run: as §4
# [20] = Half life in mouse at 1 mg/kg, iv; assay type: ADME, organism-based; conditions: in vivo; how it was run: as §2
smiles,measurement,setting,value
CCc1nc2ccc(C3CCN(CC(=O)N4CCCC4)CC3)cn2c1N(C)c1nc(-c2ccc(F)cc2)cs1,IC50,Autotaxin [1],115 nM
same,IC50,Autotaxin [2],86 nM
CCc1nc2ccc(C3CCN(S(C)(=O)=O)CC3)cn2c1N(C)c1nc(-c2ccc(F)cc2)c(C#N)s1,IC50,Autotaxin [2],138 nM
CCc1nc2ccc(C3CCN(S(C)(=O)=O)CC3)cn2c1N(C)c1nc2c(s1)Cc1cc(F)ccc1-2,IC50,Autotaxin [2],1210 nM
CCOC(=O)N1CCC(NC(=O)c2ccc3nc(CC)c(N(C)c4nc(-c5ccc(Cl)cc5)cs4)n3c2)CC1,IC50,Autotaxin [1],12600 nM
same,IC50,Autotaxin [2],6560 nM
same,IC50,Autotaxin [3],5 nM
CCc1nc2ccc(C3CCN(S(C)(=O)=O)CC3)cn2c1N(C)c1nc(-c2ccc(F)cc2C)cs1,IC50,Autotaxin [2],533 nM
CCc1nc2ccc(-c3cccnc3)cn2c1N(C)c1nc(-c2ccc(F)cc2)cs1,IC50,Autotaxin [1],> 50000 nM
same,inhibition,[4],< 50%
same,IC50,Autotaxin [2],> 10000 nM
same,IC50,Autotaxin [3],2 nM
CCc1nc2ccc(C3CCN(CC(=O)NC4CC4)CC3)cn2c1N(C)c1nc(-c2ccc(F)cc2)cs1,IC50,Autotaxin [2],1610 nM
CCc1nc2ccc(N3CCN(Cc4ncc[nH]4)CC3)cn2c1N(C)c1nc(-c2ccc(F)cc2)cs1,IC50,Autotaxin [2],> 4100 nM
CCc1nc2ccc(C3CCN(S(C)(=O)=O)CC3)cn2c1N(C)c1nc(-c2ccc(F)cc2C#N)cs1,IC50,Autotaxin [2],126 nM
CCOC(=O)N1CCC(NCc2ccc3nc(CC)c(N(C)c4nc(-c5ccc(Cl)cc5)cs4)n3c2)CC1,inhibition,[5],100%
same,IC50,Autotaxin [1],< 5000 nM
same,inhibition,[6],67%
same,IC50,Autotaxin [2],1210 nM
same,IC50,Autotaxin [3],9 nM
same,inhibition,[7],7%
CCc1nc2ccc(C3CCN(S(C)(=O)=O)CC3)cn2c1N(C)c1nc2c(s1)Cc1ccc(F)cc1-2,IC50,Autotaxin [2],804 nM
CCc1nc2ccc(C3CCN(S(C)(=O)=O)CC3)cn2c1N(C)c1nc(-c2ccc(F)cc2)c(C(=O)O)s1,IC50,Autotaxin [2],> 10000 nM
CCc1nc2ccc(N3CCN(Cc4ncon4)CC3)cn2c1N(C)c1nc(-c2ccc(F)cc2)cs1,IC50,Autotaxin [2],1710 nM
CCc1nc2ccc(N3CCOCC3)cn2c1N(C)c1nc(-c2ccc(F)cc2)cs1,IC50,Autotaxin [1],> 50000 nM
same,inhibition,[4],< 50%
same,IC50,Autotaxin [2],6800 nM
same,IC50,Autotaxin [3],8 nM
CCc1nc2ccc(C3CCN(S(C)(=O)=O)CC3)cn2c1N(C)c1nc(-c2ccc(Cl)nc2)cs1,IC50,Autotaxin [2],493 nM
CCc1nc2ccc(C3CCN(S(C)(=O)=O)CC3)cn2c1N(C)c1nc(-c2ccc(OC)cc2)cs1,IC50,Autotaxin [2],1680 nM
CCOC(=O)CN1CCC(c2ccc3nc(CC)c(N(C)c4nc(-c5ccc(F)cc5)cs4)n3c2)CC1,IC50,Autotaxin [2],480 nM
CCc1nc2ccc(C3CCN(S(C)(=O)=O)CC3)cn2c1N(C)c1nc(-c2ccc(C(C)(C)C)cc2)cs1,IC50,Autotaxin [2],7610 nM
CCc1nc2ccc(N3CCN(Cc4ncco4)CC3)cn2c1N(C)c1nc(-c2ccc(F)cc2)cs1,IC50,Autotaxin [2],1520 nM
CCc1nc2ccc(C3CCN(S(C)(=O)=O)CC3)cn2c1N(C)c1nc2ccccc2s1,IC50,Autotaxin [2],> 10000 nM
CCc1nc2ccc(C3CCN(S(C)(=O)=O)CC3)cn2c1N(C)c1nc(-c2ccc(F)cc2F)cs1,IC50,Autotaxin [2],2020 nM
CCc1nc2ccc(C3CCN(S(C)(=O)=O)CC3)cn2c1N(C)c1nc(-c2ccc(F)cc2)cs1,IC50,Autotaxin [1],1030 nM
same,IC50,Autotaxin [2],710 nM
CCc1nc2ccc(C(=O)NCCO)cn2c1N(C)c1nc(-c2ccc(Cl)cc2)cs1,IC50,Autotaxin [1],> 50000 nM
same,inhibition,[4],< 50%
same,bioavailability,[8],39%
same,IC50,Autotaxin [2],> 10000 nM
same,IC50,Autotaxin [3],122 nM
same,clearance,[9],2.5 mL/min/kg
CCc1nc2ccc(C3CCN(S(C)(=O)=O)CC3)cn2c1N(C)c1nc(-c2ccc(F)c(F)c2)cs1,IC50,Autotaxin [2],1900 nM
CCc1nc2ccc(C3CCN(CC(=O)N(C)C)CC3)cn2c1N(C)c1nc(-c2ccc(F)cc2)cs1,IC50,Autotaxin [1],476 nM
same,IC50,Autotaxin [2],261 nM
CCc1nc2ccc(N3CCN(CC(=O)N4CCOCC4)CC3)cn2c1N(C)c1nc(-c2ccc(F)cc2)cs1,IC50,Autotaxin [2],231 nM
CCc1nc2ccc(C3CCN(S(C)(=O)=O)CC3)cn2c1N(C)c1nc(-c2ccc(F)cc2)c(C(N)=O)s1,IC50,Autotaxin [2],1410 nM
CCc1nc2ccc(C3CCN(S(C)(=O)=O)CC3)cn2c1N(C)c1nc(-c2ccc(C(F)(F)F)cc2)cs1,IC50,Autotaxin [2],1000 nM
CCc1nc2ccc(C3CCN(S(C)(=O)=O)CC3)cn2c1N(C)c1nc(C2CCCCC2)cs1,IC50,Autotaxin [2],1900 nM
CCc1nc2ccc(C3CCN(S(C)(=O)=O)CC3)cn2c1N(C)c1nc(-c2ccc(F)cc2)c(C)s1,IC50,Autotaxin [2],2270 nM
CCc1nc2ccc(C3CCN(S(=O)(=O)CCCN(C)C)CC3)cn2c1N(C)c1nc(-c2ccc(F)cc2)cs1,IC50,Autotaxin [2],357 nM
CCc1nc2ccc(C3CCN(CC(N)=O)CC3)cn2c1N(C)c1nc(-c2ccc(F)cc2)cs1,IC50,Autotaxin [2],2370 nM
CCc1nc2ccc(N3CCN(Cc4cnc[nH]4)CC3)cn2c1N(C)c1nc(-c2ccc(F)cc2)cs1,IC50,Autotaxin [1],4100 nM
same,IC50,Autotaxin [2],771 nM
CCc1nc2ccc(C3CCN(CC(=O)N4CC(O)C4)CC3)cn2c1N(C)c1nc(-c2ccc(F)cc2)c(C#N)s1,concentration at 3 h,[10],58 nM
same,inhibition in vivo at 5 mg/kg,Rattus norvegicus [11],74%
same,half-life,[12],2.1 h
same,concentration at 1 h,[13],34 nM
same,Vd,[14],1.7 L/kg
same,inhibition in vivo at 5 mg/kg,Rattus norvegicus [15],97%
same,concentration at 0.5 h,[16],67 nM
same,fraction unbound,[17],< 0.01
same,Vd,[18],8.3 L/kg
same,inhibition in vivo at 5 mg/kg,Rattus norvegicus [19],82%
same,half-life,[20],2 h
CCc1nc2ccc(N3CCN(CCO)CC3)cn2c1N(C)c1nc(-c2ccc(F)cc2)cs1,IC50,Autotaxin [1],6080 nM
same,IC50,Autotaxin [2],2360 nM
same,IC50,Autotaxin [3],12 nM
CCc1nc2ccc(C3CCN(S(C)(=O)=O)CC3)cn2c1N(C)c1nc(-c2cc(F)cc(F)c2)cs1,IC50,Autotaxin [2],4250 nM
CCOC(=O)CN1CCN(c2ccc3nc(CC)c(N(C)c4nc(-c5ccc(F)cc5)cs4)n3c2)CC1,IC50,Autotaxin [2],280 nM
CCc1nc2ccc(N3CCN(CC(=O)O)CC3)cn2c1N(C)c1nc(-c2ccc(F)cc2)cs1,IC50,Autotaxin [2],9160 nM

# From ChEMBL document CHEMBL4038326, “Discovery, Structure-Activity Relationship, and Binding Mode of an Imidazo[1,2-a]pyridine Series of Autotaxin Inhibitors” (J Med Chem, 2017)
